Experimental data collected from several papers.
Compare with care: the assays were run in different laboratories.
KCNA1: Potassium voltage-gated channel subfamily A member 1 (KCNA1, Homo sapiens, UniProt Q09470)
INSR: Insulin receptor (INSR, Homo sapiens, UniProt P06213)

SMILES | target | test | system | setting | measurement | result
CNc1ncc2c(/C=C/C(=O)N3CCC(OC)CC3)nn(Cc3cccc(C(F)(F)F)c3)c2n1 | Cyclin-dependent kinase 3, with cyclin E1 (CDK3, Homo sapiens, UniProt Q00526) | enzyme activity, inhibitor, radiometric |  | 1 µM | remaining activity | 93%
CNCCCC12CCC(c3ccccc31)c1ccccc12 | KCNA1 | ion current, inhibitor, patch clamp |  | 3 µM | inhibition | 2.68%
CC(=O)c1c(C)c2cnc(Nc3ccc(N4CCNCC4)cn3)nc2n(C2CCCC2)c1=O | Cyclin-dependent kinase 3 (CDK3, Homo sapiens, UniProt Q00526) | enzyme activity, inhibitor, ADP detection |  | 1 µM | activity vs control | 90%
CC12CC3CC(C)(C1)CC(N)(C3)C2 | KCNA1 | ion current, inhibitor, patch clamp |  | 30 µM | inhibition | 45.8%
C=CC(=O)N1CCC(COCC(=O)N2CCN(c3nc(-c4cnc(N)nc4C(F)F)nc(N4CCOC[C@@H]4C)n3)CC2)CC1 | Serine/threonine-protein kinase SBK1 (SBK1, Homo sapiens, UniProt Q52WX2) | binding, competition with immobilised ligand |  | 1 µM | remaining binding | 100%
CC[C@H](C)[C@H](NC(=O)[C@H](CCC(N)=O)NC(=O)[C@H](CCCNC(=N)N)NC(=O)[C@H](CO)NC(=O)[C@H](Cc1c[nH]cn1)NC(=O)[C@@H]1CCCN1C(=O)[C@H](C)NC(=O)[C@H](CO)NC(=O)[C@H](CC(C)C)NC(=O)CNC(=O)[C@@H]1CCCN1C(=O)[C@H](CCC(N)=O)NC(=O)[C@H](CCC(N)=O)NC(=O)[C@H](CCCNC(=N)N)NC(=O)[C@H](CO)NC(=O)CNC(=O)[C@H](CO)NC(=O)[C@H](CO)NC(=O)[C@H](CCC(=O)O)NC(=O)[C@@H]1CCCN1C(=O)[C@@H]1CCCN1C(=O)[C@@H]1CCCN1C(=O)[C@H](CO)NC(=O)[C@H](CC(C)C)NC(=O)[C@H](CO)NC(=O)[C@@H](NC(=O)CN)[C@@H](C)O)C(=O)N1CCC[C@H]1C(=O)N[C@@H](C)C(=O)N1CCC[C@H]1C(=O)N[C@@H](CCC(N)=O)C(=O)NCC(=O)N[C@@H](C)C(=O)N[C@H](C(=O)N[C@@H](CC(C)C)C(=O)N[C@H](C(=O)N[C@@H](CCC(N)=O)C(=O)N[C@@H](CCCNC(=N)N)C(=O)N[C@@H](CCC(=O)O)C(=O)N[C@@H](CCCCN)C(=O)N[C@@H](CC(=O)O)C(=O)N[C@@H](CC(C)C)C(=O)N1CCC[C@H]1C(=O)N[C@@H](CC(N)=O)C(=O)N[C@@H](Cc1ccc(O)cc1)C(=O)N[C@@H](CC(N)=O)C(=O)N[C@@H](Cc1c[nH]c2ccccc12)C(=O)N[C@@H](CC(N)=O)C(=O)N[C@@H](CO)C(=O)N[C@@H](Cc1ccccc1)C(=O)NCC(=O)N[C@@H](CC(C)C)C(=O)N[C@@H](CCCNC(=N)N)C(=O)N[C@@H](Cc1ccccc1)C(N)=O)C(C)C)C(C)C | KiSS-1 receptor (KISS1R, Homo sapiens, UniProt Q969F8, N119A) | inositol phosphate, agonist | HEK293 |  | Emax | 93.6%
O=C(Cn1cc(C=CC(=O)c2ccc(F)cc2)nn1)Nc1nc(-c2ccccc2)cs1 | Collagenase 3 (MMP13, Homo sapiens, UniProt P45452) | enzyme activity, inhibitor |  | 0.5 µM | inhibition | 35.8%
Cc1cc([C@@H](C)Nc2ccccc2C(=O)O)c2nc(N3CCC(F)(F)CC3)c(C#N)c(=O)n2c1 | INSR | binding, competition with immobilised ligand |  | 1 µM | remaining binding | 100%
CC(C)NCC(O)COc1cccc2ccccc12 (stereo not drawn) | KCNA1 | ion current, inhibitor, patch clamp |  | 30 µM | inhibition | 37.8%
Cc1cc(NC(=O)c2cccc(NC(=O)/C=C/CN(C)C)c2)ccc1Nc1nccc(-c2cccnc2)n1 | INSR | binding, competition with immobilised ligand |  | 1 µM | remaining binding | 81%
Cn1c(=O)c2[nH]cnc2n(C)c1=O | KCNA1 | ion current, inhibitor, patch clamp |  | 10 µM | inhibition | 2.05%
COc1cc(-c2cncc3c2CN(C)Cc2cc(N4CCNCC4)ccc2-3)cc(OC)c1OC | Serine/threonine-protein kinase N2 (PKN2, Homo sapiens, UniProt Q16513) | enzyme activity, inhibitor |  | 1 µM | remaining activity | 112%
